The values that follow come from ChEMBL document CHEMBL2439981, “Design, synthesis, and biological evaluation of bone-targeted proteasome inhibitors for multiple myeloma” (Bioorg Med Chem Lett, 2013).

Each structure is given as a SMILES string. pIC50: −log10 of the molar value.

Common to all, as to type: functional, cell-based
Experiment [1] is described as follows: (§1) Cytotoxicity against mouse 5TGM1 cells after 48 to 72 hrs by SRB assay. Put shortly:
(§2)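 Cells seeded in triplicate at 3,000 per well in RPMI with 10% fetal bovine serum; drugs added after 24 h at six or more concentrations (1–18 nM in the dose-response figure). Exposure 72 h per methods and figure legend, 48 h per table footnote. Sulforhodamine B colorimetric read-out. IC50 from growth-inhibition curve, mean ±SD of at least 3 independent experiments.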
On the technique in general: In SRB staining, fixed cells bind dye roughly in proportion to their protein.

A further experiment deals with 5TGM1. Described as §1. Put shortly:
as §2

The test system of the next experiment is RPMI-8226. Briefly: Cytotoxicity against human RPMI8226 cells after 48 to 72 hrs by SRB assay. Put shortly:
as §2

The term pIC50 denotes −log10 of the IC50, conventionally taken in molar units. A lower pIC50 goes with a large IC50. With `CC(C)C[C@H](NC(=O)[C@H](Cc1ccccc1)NC(=O)c1cnccn1)B(O)O` [BORTEZOMIB], the pIC50 in experiment [1] was 8.17; in the experiment with RPMI-8226, 8.02. Besides, the inhibition result in the experiment on 5TGM1 and with RPMI-8226 was “Dose-dependent effect” in each case.
As to `CC(C)C[C@H](NC(=O)[C@H](CC(C)C)NC(=O)[C@H](CC(C)C)NC(=O)OCc1ccccc1)B(O)O`, the pIC50 in experiment [1] is 8.04; with RPMI-8226, 7.86. Further, the inhibition entry with 5TGM1 and with RPMI-8226 was “Dose-dependent effect” each time.
With `CC(C)C[C@H](NC(=O)[C@H](CC(C)C)NC(=O)[C@H](CC(C)C)NC(=O)OCc1ccc(C(=O)NCCCC(O)(P(=O)(O)O)P(=O)(O)O)cc1)B(O)O`, the pIC50 in experiment [1] was 8.31; in the experiment on RPMI-8226, 7.90. The inhibition entry in the experiment with 5TGM1 and with RPMI-8226 was “Dose-dependent effect” in each case.
Consider `CC(C)C[C@H](NC(=O)[C@H](Cc1ccc(OCCCC(=O)NCCCC(O)(P(=O)(O)O)P(=O)(O)O)cc1)NC(=O)c1cnccn1)B(O)O`, for which the pIC50 in experiment [1] was 8.03; in the experiment with RPMI-8226 it was 7.94. Moreover, the inhibition result with 5TGM1 and with RPMI-8226 was “Dose-dependent effect” each time.
In the case of `CC(C)C[C@H](NC(=O)[C@H](Cc1ccccc1)NC(=O)c1cnc(C(=O)NCCCC(O)(P(=O)(O)O)P(=O)(O)O)cn1)B(O)O`, the figures for the pIC50 (in experiment [1]; in the experiment with RPMI-8226) were 8.12 and 7.99, respectively. The inhibition result in the experiment on 5TGM1 and in the experiment with RPMI-8226 was “Dose-dependent effect” in each case.
